Assay results of several laboratories.
Read-out: cell growth or viability

| SMILES | cell line | method | time | measurement | value |
| --- | --- | --- | --- | --- | --- |
| N.N.[Cl][Pt][Cl] | CCD 19Lu | – | 24 h | IC50 | > 100000 nM |
| CC[C@H](C)[C@@H]([C@@H](CC(=O)N1CCC[C@H]1[C@H](OC)[C@@H](C)C(=O)N[C@H](C)[C@@H](O)c1ccccc1)OC)N(C)C(=O)[C@@H](NC(=O)[C@H](C(C)C)N(C)C(=O)OCc1ccc(NC(=O)[C@H](C)NC(=O)[C@@H](NC(=O)CCc2cn(CCOCCOCCOCCOCC(=O)NCc3ccc(CN4C(=O)[C@H]5CC(=O)N[C@H](C(=O)O)CC(=O)NCC(=O)N[C@@H](CCCNC(=N)N)C(=O)NC[C@H]4C(=O)N5)cc3)nn2)C(C)C)cc1)C(C)C | M21 | MTT | 72 h | IC50 | 6.94 nM |
| N.N.[Cl][Pt][Cl] | B16-F10 | MTT | – | IC50 | 9380 nM |
| CC[C@H](Nc1nc(NCc2cnc(C)cc2C)c2ncn(C(C)C)c2n1)[C@@H](C)O | MB002 | – | 7 days | IC50 | 277 nM |
| CN[C@@H]1C[C@H]2O[C@@](C)([C@@H]1OC)n1c3ccccc3c3c4c(c5c6ccccc6n2c5c31)C(=O)NC4 | KB 3-1 | WST-1 | 5 days | Kb | 4 nM |
| N.N.[Cl][Pt][Cl] | M21 | SRB | 48 h | IC50 | 17000 nM |
| CC[C@@H]1C(=O)N(C)c2cnc(Nc3ccc(C(=O)NC4CCN(C)CC4)cc3OC)nc2N1C1CCCC1 | MB002 | – | 7 days | IC50 | 3.4 nM |
| COc1ccc2c(c1)[nH]c1c(C)nccc12 | BT-474 | MTT | 72 h | IC50 | 20200 nM |
| CC[C@H](C)[C@@H]([C@@H](CC(=O)N1CCC[C@H]1[C@H](OC)[C@@H](C)C(=O)N[C@H](C)[C@@H](O)c1ccccc1)OC)N(C)C(=O)[C@@H](NC(=O)[C@H](C(C)C)N(C)C(=O)CCc1cn(CCOCCOCCOCCOCC(=O)NCc2ccc(CN3C(=O)[C@H]4CC(=O)N[C@H](C(=O)O)CC(=O)NCC(=O)N[C@@H](CCCNC(=N)N)C(=O)NC[C@H]3C(=O)N4)cc2)nn1)C(C)C | M21 | MTT | 72 h | IC50 | 400 nM |
| Cc1sc2c(c1C)C(c1ccc(Cl)cc1)=N[C@@H](CC(=O)Nc1ccc(O)cc1)c1nnc(C)n1-2 | MB002 | – | 7 days | IC50 | 12.6 nM |
